Bioassay records deposited in PubChem by Broad Institute.
FN deposit inh: fibronectin deposition inhibition | AID 743247 | AH1F fibroblasts, Alexa488-fibronectin deposition fluorescence, overnight | inhibition, % at 12.6 µM | hit rate 0.086% among 350,000;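 active = mean inhibition across replicates of 30% or more, regardless of how many single replicates reach that level; inconclusive = mean under 30% yet at least half of replicates reach 30%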;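 note: positive control wells lacked labelled fibronectin entirely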
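Measured by – fluorescence 485/525 nm · System – AH1F fibroblast monolayer, labelled fibronectin deposition · Amount – 10000 cells per well · Buffer or medium – serum-reduced DMEM (2% serum) · Doses – single dose, pinned · Also added – fluorescent fibronectin at 24 nM final · Schedule – 1 h cell attachment, overnight exposure to compound and label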
RAD54 inh: blocks human RAD54 Holliday junction branch migration | hit rate 0.14% among 360,000 | FAM/BHQ fluorescence | AID 602329 | inhibition, % at 10.4 µM;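 active = mean normalized replicate activity at least 40 and at least half of replicates scoring 40 or more; inconclusive = only one of the two criteria met; inactive = mean below 40 and under half of replicates reaching 40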;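 note: 0% = median of neutral control wells and 100% = median of positive control wells; inhibitors cause a drop in the FAM fluorescence signal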
RAD52 anneal inh: RAD52 (human) annealing inhibition | AID 651710 | inhibition, % at 18.7 µM | recombinant RAD52 DNA annealing, FRET fluorescence | hit rate 0.46% among 360,000 | P43351;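 active = every replicate showing at least 50% inhibition; inconclusive = mean inhibition at least 50% but not in every replicate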
Target sequence (P43351 whole entry, looked up): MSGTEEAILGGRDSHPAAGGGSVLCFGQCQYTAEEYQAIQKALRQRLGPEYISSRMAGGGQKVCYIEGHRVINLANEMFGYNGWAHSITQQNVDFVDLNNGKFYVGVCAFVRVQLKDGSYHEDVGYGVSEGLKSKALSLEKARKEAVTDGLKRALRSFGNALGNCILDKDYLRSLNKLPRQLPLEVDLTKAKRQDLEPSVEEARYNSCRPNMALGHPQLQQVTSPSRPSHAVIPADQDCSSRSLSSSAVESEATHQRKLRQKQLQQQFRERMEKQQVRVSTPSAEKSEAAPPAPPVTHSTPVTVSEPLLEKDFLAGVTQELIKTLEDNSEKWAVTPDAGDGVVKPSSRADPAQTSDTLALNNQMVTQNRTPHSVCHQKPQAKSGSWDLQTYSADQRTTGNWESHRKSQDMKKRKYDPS
PAX8 inh HTS: lowers PAX8-driven luciferase in RMG-I cells | RMG-I TPO-luciferase reporter, SteadyGlo, 24 h | inhibition, % at 12.6 µM | hit rate 1.2% among 360,000 | AID 652154;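 active = mean replicate inhibition at least 60% with every replicate also reaching 60%; inconclusive = only one of the two criteria is met; inactive = mean below 60% and not all replicates reaching 60%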;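 note: luciferase light reporting Pax8 driven TPO promoter activity; plate controls were median of neutral control wells for no effect and mitoxantrone controls for full effect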
* marks the source's active call; other numbers are inactive results; ? = inconclusive; / = no result given. This is a sample that favours compounds with a hit; in the whole collection about 1.3% have one here.

SMILES	FN deposit inh	RAD54 inh	RAD52 anneal inh	PAX8 inh HTS
C[C@H]1CN([C@@H](C)CO)C(=O)c2cc(C#Cc3ccccc3F)cnc2O[C@H]1CN(C)S(=O)(=O)c1ccccc1F	0	4	-9	/
Cc1ccc(S(=O)(=O)N(C)C[C@H]2OCCCC[C@H](C)Oc3ccc(NC(=O)CCCN(C)C)cc3C(=O)N([C@H](C)CO)C[C@H]2C)cc1	0	2	42	5
COCCNC(=O)c1cc2c(c(-c3cccc(-c4cccc(F)c4)c3)n1)[C@@H](CCO)N(S(=O)C(C)(C)C)C2 (some centres undefined)	/	-11	-39	11
CCc1ccc(-c2nc(CSCC(=O)NCc3ccco3)c(C)o2)cc1	-4	/	-27	64*
Cc1ccc(C2C(C#N)=C(N)Oc3cc(N)ccc32)cc1 (centres undefined)	9	-3	-48	-12
C[C@@H]1CN([C@@H](C)CO)C(=O)c2cc(NC(=O)Nc3ccc(C(F)(F)F)cc3)ccc2O[C@@H](C)CCCCO[C@H]1CN(C)Cc1ccc2c(c1)OCO2	-2	6	48	83*
O=c1c(Cl)c(Cl)cnn1-c1ccccc1	28	/	-1	108*
COc1ccc([N+](=O)[O-])c(S(=O)(=O)c2ccccc2)n1	22	6	13	103*
O=C(/C=C/c1ccc(Cl)cc1Cl)N1CCN(c2ccc([N+](=O)[O-])c(N3CCOCC3)c2)CC1	1	/	/	-2
CCN(CC)c1ccc(/C=C/c2ccc3ccc(OC)cc3[n+]2CC)cc1	-20	-3	-34	83*
Cn1c(=N)n(CC(O)c2cccc3ccccc23)c2ccccc21 (centres undefined)	/	-2	/	/
C[C@@H]1CN([C@H](C)CO)C(=O)CCCn2cc(nn2)CO[C@H]1CN(C)C(=O)Nc1ccc(-c2cccs2)cc1	-8	-3	-3	82*
Cc1cccc(-n2ncc3c(NC(C)C)ncnc32)c1	31*	9	-4	-200
CC1(C)Cc2c(C#N)c(SCC(=O)O)nc(N3CCOCC3)c2CO1	-3	0	-22	0
C[C@H](CO)N1C[C@H](C)[C@H](CN(C)CC2CCCCC2)OCCCC[C@H](C)Oc2ccc(NC(=O)Nc3ccc(C(F)(F)F)cc3)cc2C1=O	-4	-17	34	68*
CCCCN(C(=O)C(C)Oc1ccc(Cl)cc1)c1c(N)n(CCCC)c(=O)[nH]c1=O (centres undefined)	7	-4	-10	6
C[C@H](CO)N1C[C@H](C)[C@@H](CN(C)Cc2ccc(Cl)c(Cl)c2)OCCCC[C@H](C)Oc2ccc(NS(=O)(=O)c3ccc(F)cc3)cc2C1=O	-4	7	-71	105*
C[C@@H]1CN([C@H](C)CO)C(=O)c2c(c3ccccc3n2C)-c2ccccc2CO[C@@H]1CN(C)C(=O)CCC(F)(F)F	-6	10	13	6
Cc1ccc(C)c(CSC2=NCCN2C(=O)Cc2ccc([N+](=O)[O-])cc2)c1	6	/	-12	95*
Oc1ccc(N=Nc2ccc3c(c2)OCCO3)c2ncccc12	20	0	1	76*
Cc1cnc([N+](=O)[O-])n1CCOC(=O)c1cccc(F)c1	-5	5	0	10
O=C(C[n+]1cc(-c2ccc(Br)cc2)n2c1CCCCC2)c1ccccc1	/	/	-3	75*
COc1cccc(-c2ccc([C@H]3[C@@H](CO)N4CCCCN(CC5CCOCC5)C[C@@H]34)cc2)c1	/	-1	56*	-27
C=CCNc1nc2ccccc2nc1NS(=O)(=O)c1ccc(Br)cc1	-3	0	-15	21
COc1ccc(-n2nc([N+](=O)[O-])c(=NCc3ccco3)n2O)cc1	1	/	-13	-131
SMILES	FN deposit inh	RAD54 inh	RAD52 anneal inh	PAX8 inh HTS
CSc1ccc(C(O)c2ncc(-c3cccc(F)c3)[nH]2)cc1 (centres undefined)	3	8	-84	-21
Cc1noc(C)c1NC(=O)Nc1ccc2c(c1)CC(=O)N([C@H](C)CO)C[C@H](C)[C@@H](CN(C)CC1CCCCC1)O2	/	-13	5	/
C[C@@H]1CN([C@@H](C)CO)C(=O)Cc2cc(NC(=O)Nc3ccc(F)cc3)ccc2O[C@H]1CN(C)Cc1ccc2c(c1)OCO2	-14	2	-7	68*
C[C@@H]1CN([C@@H](C)CO)C(=O)Cc2cc(NC(=O)Cc3cn(C)c4ccccc34)ccc2O[C@H]1CN(C)Cc1ccc(Oc2ccccc2)cc1	/	4	/	86*
COc1cccc(C(=O)Nc2ccc3c(c2)OC[C@@H](C)N(CCc2ccccc2)C[C@@H](C)[C@H](OC)CN(C)C3=O)c1	6	0	0	68*
Cc1ccccc1-c1ccc([C@@H]2[C@@H](CO)N3CCCCN(C(=O)NC4CCCC4)C[C@H]23)cc1	/	6	17	82*
C[C@H]1CN([C@@H](C)CO)C(=O)Cc2cc(NC(=O)Nc3ccc4c(c3)OCO4)ccc2O[C@@H]1CN(C)C(=O)Nc1ccccc1	/	4	/	-23
C[C@H]1CN([C@@H](C)CO)C(=O)c2cc(-c3cccc(F)c3)cnc2O[C@@H]1CN(C)C(=O)Nc1ccccc1F	/	3	8	3
CCN(CCO)c1ccc(Nc2cc(-c3ccc(-c4ccccc4)cc3)ncn2)cc1	-1	5	-11	-4
O=C(C[C@@H]1C[C@@H]2c3cc(NC(=O)c4ccc5c(c4)OCO5)ccc3O[C@@H]2[C@@H](CO)O1)NCc1ccc(Oc2ccccc2)cc1	31*	1	5	11
C[C@@H]1CN([C@@H](C)CO)C(=O)c2cc(NC(=O)CCC(F)(F)F)ccc2O[C@@H](C)CCCCO[C@H]1CN(C)Cc1ccc(C(F)(F)F)cc1	/	-8	-31	75*
CCC(COC)Oc1cc(NCc2ccccc2)c2ncn(C(C)C)c2c1 (centres undefined)	0	-10	-6	70*
C[C@H]1CN([C@@H](C)CO)S(=O)(=O)c2ccc(C#Cc3ccncc3)cc2O[C@H]1CN(C)C(=O)C1CCCCC1	/	-9	14	76*
O=C(NCC1CCCO1)/C(=C\c1cccc([N+](=O)[O-])c1)NC(=O)c1ccccc1 (centres undefined)	/	/	21	5
O=C(COC(=O)c1cc(Cl)ccc1[N+](=O)[O-])Nc1cccc2ccccc12	5	/	0	6
CO[C@@H]1CN(C)C(=O)c2cc(NC(=O)c3nc4ccccc4s3)ccc2OC[C@@H](C)NC[C@@H]1C	2	11	4	-15
C[C@H]1CCCCO[C@H](CN(C)CC2CCCCC2)[C@@H](C)CN([C@@H](C)CO)C(=O)c2cc(NC(=O)Nc3ccccc3)ccc2O1	-12	15	32	69*
COc1ccc(C2NN=C(c3c[nH]c4ccccc34)C2O)cc1 (centres undefined)	2	12	-8	18
